Assay results from ChEMBL document CHEMBL2424625, “Synthesis and structure-activity relationships of novel indazolyl glucocorticoid receptor partial agonists” (Bioorg Med Chem Lett, 2013).

What was measured:
Assay type in all cases: cell-based
[1] = molecular target: T1, Glucocorticoid receptor (Homo sapiens) (UniProt P04150); test: Transrepression activity at glucocorticoid receptor in human A549 cells assessed as inhibition of IL1beta-stimulated NFkappaB-dependent E-selectin transcription by luciferase reporter gene assay relative to dexamethasone
T1 sequence (whole entry): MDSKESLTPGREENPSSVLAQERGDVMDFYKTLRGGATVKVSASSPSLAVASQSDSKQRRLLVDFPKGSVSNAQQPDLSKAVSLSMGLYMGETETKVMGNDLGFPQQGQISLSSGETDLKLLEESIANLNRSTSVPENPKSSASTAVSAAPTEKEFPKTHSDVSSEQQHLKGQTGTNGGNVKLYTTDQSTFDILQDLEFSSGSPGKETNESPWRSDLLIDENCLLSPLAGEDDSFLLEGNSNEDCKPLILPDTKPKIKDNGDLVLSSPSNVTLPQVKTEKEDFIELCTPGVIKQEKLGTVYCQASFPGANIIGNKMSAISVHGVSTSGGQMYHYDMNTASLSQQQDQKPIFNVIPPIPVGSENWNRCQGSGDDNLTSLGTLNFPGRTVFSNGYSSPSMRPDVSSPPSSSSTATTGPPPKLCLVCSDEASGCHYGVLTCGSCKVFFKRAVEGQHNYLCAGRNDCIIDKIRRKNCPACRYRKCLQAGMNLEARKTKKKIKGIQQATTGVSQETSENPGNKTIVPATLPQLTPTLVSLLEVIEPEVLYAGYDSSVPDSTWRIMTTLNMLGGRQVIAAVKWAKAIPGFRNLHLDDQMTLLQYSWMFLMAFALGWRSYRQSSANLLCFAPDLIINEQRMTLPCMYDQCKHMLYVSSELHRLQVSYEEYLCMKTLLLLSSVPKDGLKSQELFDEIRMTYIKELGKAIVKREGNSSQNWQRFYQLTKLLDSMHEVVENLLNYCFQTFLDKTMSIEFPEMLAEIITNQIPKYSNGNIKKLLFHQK
In short: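 In A549 lung epithelial cells, NFkB activity was induced with IL-1β (0.5 ng/ml). Inhibition was quantitated as decreased luciferase activity. […] Values are means of two or more experiments in triplicate.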

[2] = molecular target: T2, Mineralocorticoid receptor (Homo sapiens, UniProt P08235); test: Agonist activity at mineralocorticoid receptor in human A549 cells by fluorescence assay
T2 sequence (P08235 whole entry): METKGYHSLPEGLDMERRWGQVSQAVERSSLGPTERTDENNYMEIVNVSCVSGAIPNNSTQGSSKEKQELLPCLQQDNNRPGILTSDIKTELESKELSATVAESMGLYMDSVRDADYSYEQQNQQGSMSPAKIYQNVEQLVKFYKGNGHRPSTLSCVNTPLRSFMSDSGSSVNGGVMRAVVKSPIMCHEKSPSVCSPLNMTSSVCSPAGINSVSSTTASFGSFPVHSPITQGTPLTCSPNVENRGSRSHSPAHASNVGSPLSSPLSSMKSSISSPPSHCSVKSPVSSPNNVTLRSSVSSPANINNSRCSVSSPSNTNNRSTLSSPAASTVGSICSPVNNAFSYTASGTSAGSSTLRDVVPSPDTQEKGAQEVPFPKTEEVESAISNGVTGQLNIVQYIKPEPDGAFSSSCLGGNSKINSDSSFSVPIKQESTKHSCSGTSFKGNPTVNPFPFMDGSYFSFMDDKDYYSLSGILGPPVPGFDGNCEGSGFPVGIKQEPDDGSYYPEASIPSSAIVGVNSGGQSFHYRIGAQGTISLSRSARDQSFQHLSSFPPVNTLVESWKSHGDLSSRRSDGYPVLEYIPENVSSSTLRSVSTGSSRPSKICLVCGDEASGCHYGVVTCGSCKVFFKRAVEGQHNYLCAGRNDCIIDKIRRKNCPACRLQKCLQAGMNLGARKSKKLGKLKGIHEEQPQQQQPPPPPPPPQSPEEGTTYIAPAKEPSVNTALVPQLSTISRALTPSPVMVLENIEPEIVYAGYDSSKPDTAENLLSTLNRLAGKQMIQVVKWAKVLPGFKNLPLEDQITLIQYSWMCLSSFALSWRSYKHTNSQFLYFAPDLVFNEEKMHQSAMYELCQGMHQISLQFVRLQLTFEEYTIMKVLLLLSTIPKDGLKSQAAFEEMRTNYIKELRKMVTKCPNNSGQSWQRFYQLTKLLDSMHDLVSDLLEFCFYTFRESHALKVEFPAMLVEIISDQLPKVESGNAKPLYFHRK
In short: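 A549 cells were run in MR agonist mode with aldosterone as positive control. EC50 was reported with % maximal efficacy, as means of duplicate experiments.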

[3] = molecular target: T1, Glucocorticoid receptor (Homo sapiens); test: Transactivation activity at glucocorticoid receptor ligand binding domain (unknown origin) expressed in human Hela cells co-expressing GAL4 DNA binding domain assessed as NP-1-stimulated GRE activation by luciferase reporter gene assay relative to dexamethasone
In short: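 HeLa line (NP-1) stably transfected with a GR-LBD chimera cloned into a GAL4 luciferase reporter was run in agonist mode. Direct GR-LBD activation was read as increased luciferase activity. […] Values are means of two or more experiments in triplicate.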

Compound	Efficacy [1] [%]	IC50 [2] [µM]	Efficacy [3] [%]
CC(C)(CNS(=O)(=O)CC(F)(F)F)[C@@H](c1ccccc1)c1ccc2c(cnn2-c2ccc(F)cc2)c1	86	> 5	24
CC(C)(CNC(=O)CC(F)(F)F)[C@@H](c1ccccc1)c1ccc2c(cnn2-c2ccc(F)cc2)c1	90	> 5	65
CC(C)(C)NC(=O)NCC(C)(C)[C@@H](c1ccccc1)c1ccc2c(cnn2-c2ccc(F)cc2)c1	65	> 5	12
